Reference: ChEMBL document CHEMBL1148673, “Peptidomimetic C5a receptor antagonists with hydrophobic substitutions at the C-terminus: increased receptor specificity and in vivo activity” (Bioorg Med Chem Lett, 2006)
Residues, ends and D or L forms follow the SMILES beside them.

Legend:
[1] = target: T1, C5a anaphylatoxin chemotactic receptor 1 (Homo sapiens) (UniProt P21730); assay: Agonist activity at human C5aR in CD88 transfected RBL cells at 286 uM; format: functional, cell-based
T1 sequence (whole entry): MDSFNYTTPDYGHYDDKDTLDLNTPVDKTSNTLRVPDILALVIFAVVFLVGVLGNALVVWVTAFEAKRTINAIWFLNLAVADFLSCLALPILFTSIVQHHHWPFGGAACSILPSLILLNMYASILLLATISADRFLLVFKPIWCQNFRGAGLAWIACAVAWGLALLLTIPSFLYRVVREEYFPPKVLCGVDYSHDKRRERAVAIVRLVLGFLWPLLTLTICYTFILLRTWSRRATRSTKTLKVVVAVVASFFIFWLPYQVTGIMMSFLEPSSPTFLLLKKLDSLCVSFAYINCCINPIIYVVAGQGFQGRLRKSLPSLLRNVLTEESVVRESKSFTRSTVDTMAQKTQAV

[2] = target: T2, C5a anaphylatoxin chemotactic receptor 1 (Homo sapiens, UniProt P21730); assay: Antagonist activity at human C5aR in CD88 transfected RBL cells assessed as inhibition of C5a-induced glucosaminidase release; format: functional, cell-based
T2 sequence (P21730 whole entry): T1 sequence (whole entry)
Method in brief: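 Functional antagonism read as inhibition of glucosaminidase release stimulated by C5a from RBL cells transfected with CD88 (RBL+); IC50 in µM.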

[3] = Stability in human liver microsome after 1 hr; format: ADME; settings: liver microsomes, read-out: Stability
Method in brief: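 Compound incubated with human liver microsomes, 1 h at 37 °C; read-out is % of parent remaining.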

Work on `CC(=O)N[C@@H](Cc1ccccc1)C(=O)N[C@@H](CCCN)C(=O)N1CCC[C@H]1C(=O)N[C@@H](CCC(C)C)C(=O)N[C@H](Cc1ccc(F)cc1)C(=O)N[C@H](Cc1ccccc1)C(N)=O` yielded an Activity [1] of 0%.
Work on `CC(=O)N[C@@H](Cc1ccccc1)C(=O)N[C@@H](CCCN)C(=O)N1CCC[C@H]1C(=O)N[C@H](CCC(C)C)C(=O)N[C@H](Cc1csc2ccccc12)C(=O)N[C@H](Cc1ccccc1)C(N)=O` yielded an Activity [1] of 0%.
In the case of `CC(=O)N[C@@H](Cc1ccccc1)C(=O)N[C@@H](CCCN)C(=O)N1CCC[C@H]1C(=O)N[C@H](CCC(C)C)C(=O)N[C@@H](Cc1ccc(Cl)c(Cl)c1)C(=O)N[C@@H](Cc1ccccc1)C(N)=O`, the IC50 [2] is reported as 116 nM and the remaining at 1 h [3] is reported as 49%.
With `CC(=O)N[C@@H](Cc1ccccc1)C(=O)N[C@@H](CCCN)C(=O)N1CCC[C@H]1C(=O)N[C@H](CCC(C)C)C(=O)N[C@@H](Cc1c[nH]c2ccccc12)C(=O)N[C@@H](Cc1ccccc1)C(N)=O` the IC50 [2] was 63 nM and the remaining at 1 h [3] was 37%.
Compound `CC(=O)N[C@@H](Cc1ccccc1)C(=O)N[C@@H](CCCN)C(=O)N1CCC[C@H]1C(=O)N[C@H](CCC(C)C)C(=O)N[C@H](Cc1c[nH]c2ccccc12)C(=O)N[C@H](Cc1ccccc1)C(N)=O` has an Activity [1] of 0%.
For `CC(=O)N[C@@H](Cc1ccccc1)C(=O)N[C@@H](CCCN)C(=O)N1CCC[C@H]1C(=O)N[C@H](CC1CCCCC1)C(=O)N[C@@H](Cc1c[nH]c2ccccc12)C(=O)N[C@@H](Cc1ccccc1)C(N)=O` (HELM PEPTIDE1{[ac].F.[Orn].P.[O=C([C@@H](CC1CCCCC1)N[*:1])[*:2]].W.F.[am]}$$$$V2.0), the IC50 [2] was 31 nM and the remaining at 1 h [3] was 34%.
In the case of `CC(C)CC[C@H](NC(=O)[C@@H]1CCCN1C(=O)[C@H](CCCN)NC(=O)[C@H](Cc1ccccc1)NC(=O)[C@@H]1CC(=O)NC(=O)N1)C(=O)N[C@@H](Cc1ccc(F)cc1)C(=O)N[C@H](Cc1ccccc1)C(N)=O`, the Activity [1] is reported as 0%.
`CC(=O)N[C@@H](Cc1ccccc1)C(=O)N[C@@H](CCCN)C(=O)N1CCC[C@H]1C(=O)N[C@H](CCC(C)C)C(=O)N[C@@H](Cc1cccc(Cl)c1)C(=O)N[C@@H](Cc1ccccc1)C(N)=O` gave an IC50 [2] of 60 nM and a remaining at 1 h [3] of 62%.
Work on `CC(=O)N[C@@H](Cc1ccccc1)C(=O)N[C@@H](CCCN)C(=O)N1CCC[C@H]1C(=O)N[C@H](CCC(C)C)C(=O)N[C@@H](Cc1ccc(F)cc1)C(=O)N[C@@H](Cc1ccccc1)C(N)=O` yielded an IC50 [2] of 71 nM and a remaining at 1 h [3] of 65%.
With `CC(=O)N[C@@H](Cc1ccccc1)C(=O)N[C@@H](CCCN)C(=O)N1CCC[C@H]1C(=O)N[C@H](CCC(C)C)C(=O)N[C@@H](Cc1csc2ccccc12)C(=O)N[C@@H](Cc1ccccc1)C(N)=O` the IC50 [2] was 27 nM and the remaining at 1 h [3] was 1%.
`CCCC[C@H]1NC(=O)[C@H](Cc2c[nH]c3ccccc23)NC(=O)[C@@H](CC2CCCCC2)NC(=O)[C@@H]2CCCN2C(=O)[C@@H](NC(=O)[C@H](Cc2ccccc2)NC(C)=O)CCCNC1=O` (HELM PEPTIDE1{[ac].F.[Orn].P.[O=C([C@@H](CC1CCCCC1)N[*:1])[*:2]].W.[CCCC[C@@H](N[*:1])C(=O)[*:2]]}$PEPTIDE1,PEPTIDE1,3:R3-7:R2$$$V2.0) gave an IC50 [2] of 107 nM.
With `CC(=O)N[C@@H](Cc1ccccc1)C(=O)N[C@H]1CCCNC(=O)[C@H](CCC(C)C)NC(=O)[C@H](Cc2c[nH]c3ccccc23)NC(=O)[C@@H](CC2CCCCC2)NC(=O)[C@@H]2CCCN2C1=O` (HELM PEPTIDE1{[ac].F.[Orn].P.[O=C([C@@H](CC1CCCCC1)N[*:1])[*:2]].W.[CC(C)CC[C@H](N[*:1])C(=O)[*:2]]}$PEPTIDE1,PEPTIDE1,3:R3-7:R2$$$V2.0) the IC50 [2] was 57 nM.
`CC(=O)N[C@@H](Cc1ccccc1)C(=O)N[C@H]1CCCNC(=O)[C@H](CCCCNC(=N)N)NC(=O)[C@H](Cc2c[nH]c3ccccc23)NC(=O)[C@@H](CC2CCCCC2)NC(=O)[C@@H]2CCCN2C1=O` showed an IC50 [2] of 360 nM.
`CC(=O)N[C@@H](Cc1ccccc1)C(=O)N[C@H]1CCCNC(=O)[C@H](CCCN)NC(=O)[C@H](Cc2c[nH]c3ccccc23)NC(=O)[C@@H](CC2CCCCC2)NC(=O)[C@@H]2CCCN2C1=O` showed an IC50 [2] of 18 nM.
